Consider six molecules from ChEMBL document CHEMBL1828608, “A chrysin analog exhibited strong inhibitory activities against both PGE2 and NO production” (Eur J Med Chem, 2011).

By inhibition is commonly meant the drop in the measured response relative to a control, in per cent.

The target of data set [1] is T1, Prostaglandin G/H synthase 2 (Mus musculus) (UniProt Q05769).
T1 sequence (whole entry): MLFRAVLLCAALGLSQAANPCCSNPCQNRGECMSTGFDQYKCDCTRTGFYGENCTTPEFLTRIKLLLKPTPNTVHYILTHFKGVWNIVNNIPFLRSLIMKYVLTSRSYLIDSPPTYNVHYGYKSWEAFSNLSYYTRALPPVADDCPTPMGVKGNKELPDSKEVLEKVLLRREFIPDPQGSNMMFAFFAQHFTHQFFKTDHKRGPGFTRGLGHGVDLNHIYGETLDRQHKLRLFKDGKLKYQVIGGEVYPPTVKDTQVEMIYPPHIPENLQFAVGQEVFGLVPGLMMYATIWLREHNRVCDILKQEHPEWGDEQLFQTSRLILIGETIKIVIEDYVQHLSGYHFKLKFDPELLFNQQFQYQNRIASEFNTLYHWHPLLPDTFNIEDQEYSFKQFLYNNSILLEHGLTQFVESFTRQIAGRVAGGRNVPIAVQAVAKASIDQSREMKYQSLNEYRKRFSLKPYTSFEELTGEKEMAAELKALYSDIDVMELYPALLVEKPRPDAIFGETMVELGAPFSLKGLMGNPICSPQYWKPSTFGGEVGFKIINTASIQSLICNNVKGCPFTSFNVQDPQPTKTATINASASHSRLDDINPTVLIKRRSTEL
Description: Inhibition of COX2-mediated PGE2 production in LPS-induced mouse RAW264.7 cells at 10 uM after 24 hrs by ELISA. The class given is cell-based. The gist of the method: (§1)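 RAW 264.7 cells in DMEM with 10% FBS and 1% antibiotics at 37 °C, 5% CO₂, plated at 2 × 10⁵ cells/well and pre-incubated 2 h. Compound and LPS were then added together for 24 h. Medium readouts: for NO, nitrite by Griess reagent at OD 550 nm; for PGE₂, commercial ELISA.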

The target in data set [2] is T2, Nitric oxide synthase, inducible (Mus musculus) (UniProt P29477).
T2 sequence (whole entry): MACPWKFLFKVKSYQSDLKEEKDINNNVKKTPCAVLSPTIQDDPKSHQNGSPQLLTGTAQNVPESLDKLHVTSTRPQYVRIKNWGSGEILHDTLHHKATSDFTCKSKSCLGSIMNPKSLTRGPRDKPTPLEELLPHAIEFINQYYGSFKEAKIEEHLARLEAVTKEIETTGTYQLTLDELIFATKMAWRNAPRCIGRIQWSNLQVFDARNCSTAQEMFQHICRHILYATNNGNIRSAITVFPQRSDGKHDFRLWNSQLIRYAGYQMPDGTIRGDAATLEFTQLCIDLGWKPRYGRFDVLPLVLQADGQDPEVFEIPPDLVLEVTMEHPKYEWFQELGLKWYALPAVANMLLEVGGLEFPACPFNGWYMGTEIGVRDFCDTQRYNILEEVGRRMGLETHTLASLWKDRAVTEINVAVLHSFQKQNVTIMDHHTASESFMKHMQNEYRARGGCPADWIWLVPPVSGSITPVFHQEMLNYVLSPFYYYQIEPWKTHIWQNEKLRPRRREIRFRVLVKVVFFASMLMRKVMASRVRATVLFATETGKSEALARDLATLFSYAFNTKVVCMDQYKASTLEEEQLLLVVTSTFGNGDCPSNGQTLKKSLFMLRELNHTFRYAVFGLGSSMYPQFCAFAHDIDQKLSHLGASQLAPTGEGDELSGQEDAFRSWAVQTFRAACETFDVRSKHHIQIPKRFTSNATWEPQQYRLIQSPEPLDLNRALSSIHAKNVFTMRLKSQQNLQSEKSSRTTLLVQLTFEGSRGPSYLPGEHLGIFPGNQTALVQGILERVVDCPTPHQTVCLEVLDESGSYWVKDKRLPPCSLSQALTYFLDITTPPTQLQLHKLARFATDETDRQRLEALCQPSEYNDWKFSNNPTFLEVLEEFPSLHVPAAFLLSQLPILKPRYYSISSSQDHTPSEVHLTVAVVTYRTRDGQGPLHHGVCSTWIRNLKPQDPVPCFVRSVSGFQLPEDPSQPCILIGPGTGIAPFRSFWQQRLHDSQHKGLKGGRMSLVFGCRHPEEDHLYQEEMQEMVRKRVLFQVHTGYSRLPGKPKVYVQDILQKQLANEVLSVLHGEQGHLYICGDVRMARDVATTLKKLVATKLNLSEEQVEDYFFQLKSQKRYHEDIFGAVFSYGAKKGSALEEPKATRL
The data set is described as follows: Inhibition of iNOS-mediated NO production in LPS-induced mouse RAW264.7 cells at 10 uM after 24 hrs by griess method. It counts as cell-based. An outline of the steps:
as §1
On the technique in general: The Griess reaction detects nitrite, a stable product of nitric oxide.

Data set [3] in a line: Cytotoxicity against mouse RAW264.7 cells assessed as reduction in cell viability at 10 uM after 24 hrs by MTT assay. (In general: Tetrazolium dyes change colour on reduction, which living cells bring about.)

As for `Cc1c(O)cc(O)c2c(=O)cc(-c3ccccc3)oc12`, the inhibition was 44.3% in data set [1] and 3.7% in data set [2]. For the same molecule, the reduction in viability at 24 h, 10 µM in data set [3] was < 10%.
As to `O=c1cc(-c2ccccc2)oc2c(-c3ccncc3)c(O)cc(O)c12`, the inhibition is 92.4% in data set [1] and 29.1% in data set [2]. For the same molecule, the reduction in viability at 24 h, 10 µM in data set [3] is < 10%.
For `O=c1cc(-c2ccccc2)oc2c(-c3cccnc3)c(O)cc(O)c12`, the inhibition in data set [1] was 48.1%; in data set [2], 16.7%. For the same molecule, in data set [3], the reduction in viability at 24 h, 10 µM was < 10%.
For `O=c1cc(-c2ccccc2)oc2cc(O)cc(O)c12`, the inhibition was 74% in data set [1] and 8.9% in data set [2].
With `O=c1cc(-c2ccccc2)oc2c(-c3ccsc3)c(O)cc(O)c12`, the values for the inhibition in data set [1] and in data set [2] were 31.4% and 7.6%, respectively. In addition, the reduction in viability at 24 h, 10 µM in data set [3] was < 10%.
Regarding `O=c1cc(-c2ccccc2)oc2c(-c3ccoc3)c(O)cc(O)c12`, the inhibition stood at 26.7% in data set [1] and 8.3% in data set [2]. The reduction in viability at 24 h, 10 µM in data set [3] is < 10%.
